Assay results published in paper PMC3866046 (Biochemical pharmacology, 2013).
Read-outs that look alike come from different tables or passages of the source. Each block holds one compound with its values, some of them ahead of it.

How the values were obtained:
hENT2 [1] = biological target: T1, hENT2 (Homo sapiens, UniProt Q14542); experiment: Inhibition of [3H]uridine uptake in PK15/hENT2 cells; type: cell-based
T1 sequence (Q14542 1-456): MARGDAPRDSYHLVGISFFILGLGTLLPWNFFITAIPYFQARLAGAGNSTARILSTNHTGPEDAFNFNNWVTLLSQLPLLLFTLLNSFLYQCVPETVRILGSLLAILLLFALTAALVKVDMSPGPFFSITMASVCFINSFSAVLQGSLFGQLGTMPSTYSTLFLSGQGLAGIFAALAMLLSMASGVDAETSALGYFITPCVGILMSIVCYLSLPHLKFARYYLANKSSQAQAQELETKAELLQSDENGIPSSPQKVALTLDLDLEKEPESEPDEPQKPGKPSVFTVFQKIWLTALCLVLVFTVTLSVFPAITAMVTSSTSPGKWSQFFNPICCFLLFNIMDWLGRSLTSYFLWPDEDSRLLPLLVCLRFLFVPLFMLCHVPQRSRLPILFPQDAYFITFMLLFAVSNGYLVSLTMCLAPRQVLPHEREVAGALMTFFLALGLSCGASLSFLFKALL
In short: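 PK15 cells stably expressing hENT2, in sodium-free choline chloride buffer at pH 7.4. Test compound was added for 15 min, either at graded concentrations or at 10 μM for screening; 0.2 μM [3H]uridine was then taken up for 2 min. Stopped with ice-cold PBS washes, lysed in Triton X-100, scintillation counted. Triplicates; screening uptake given as % of compound-free uptake; IC50 by nonlinear fit.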

hENT4 = biological target: T2, hENT4 (Homo sapiens, UniProt Q7RTT9); experiment: Inhibition of [3H]adenosine uptake in PK15/hENT4 cells at pH 6.0; type: cell-based
T2 sequence (Q7RTT9 1-530): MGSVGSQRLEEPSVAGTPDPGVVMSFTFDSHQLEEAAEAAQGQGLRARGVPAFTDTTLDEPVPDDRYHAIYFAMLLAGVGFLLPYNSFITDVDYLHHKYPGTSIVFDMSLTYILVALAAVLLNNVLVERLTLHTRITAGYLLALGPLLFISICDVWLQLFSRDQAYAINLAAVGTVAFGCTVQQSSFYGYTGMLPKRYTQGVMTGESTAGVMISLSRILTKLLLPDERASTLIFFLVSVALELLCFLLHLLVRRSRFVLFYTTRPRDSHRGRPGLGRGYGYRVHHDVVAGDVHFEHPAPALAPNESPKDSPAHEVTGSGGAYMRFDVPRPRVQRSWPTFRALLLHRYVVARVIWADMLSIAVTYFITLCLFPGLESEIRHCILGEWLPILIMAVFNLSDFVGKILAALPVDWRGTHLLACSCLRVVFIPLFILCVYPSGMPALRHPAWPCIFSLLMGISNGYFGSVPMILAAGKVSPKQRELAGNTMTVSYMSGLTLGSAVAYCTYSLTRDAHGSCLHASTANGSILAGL
In short: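 PK15NTD porcine kidney cells stably expressing FLAG-tagged hENT4 (cDNA cloned from HUVECs, G418-selected). Cells preincubated 15 min with graded test compound concentrations in transport buffer at pH 6.0, then given 0.2 μM [3H]adenosine for 2 min. Stopped by aspiration and three ice-cold PBS washes, lysed in 5% Triton X-100, scintillation counted. Triplicates; IC50 by nonlinear fitting.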

hENT2 [2] = biological target: T1, hENT2; conditions: read-out: hENT2 IC50; cited from earlier work
PK15-hENT4 cells = experiment: MTT assay for cell viability; type: cell-based, porcine; conditions: 10 μM, 24 hours, compared with camptothecin
In short: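 PK15NTD (nucleoside-transporter-deficient) cells stably expressing recombinant hENT4 were trypsinised and seeded at 5 × 10^3 cells/well in MEM. […] MTT (5 mg/ml stock in PBS) was added for 4 h at 37 °C. Formazan was dissolved in 0.04 N HCl/isopropanol for 3 h at room temperature, and absorbance was read at 570 nm.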

mouse ENT4 = conditions: read-out: apparent Km of adenosine transport; pH 5.5; cited from earlier work
human ENT4 = conditions: read-out: apparent Km of adenosine transport; pH 5.5; cited from earlier work

IC50 (hENT2 [1]): 1350 nM
IC50 (hENT4): 2330 nM
SMILES: O=[N+]([O-])c1ccc(CSc2ncnc3c2ncn3[C@@H]2O[C@H](CO)[C@@H](O)[C@H]2O)cc1 [NBMPR, nitrobenzylmercaptopurine ribonucleoside, reference compound]
IC50 (hENT2 [2]): 2800 nM

selectivity for hENT4 relative to ENT1 (hENT4): about 80 fold
selectivity for hENT4 relative to ENT2 (hENT4): ~20 fold
SMILES: CC(C)CN(CC(C)C)c1nc(NCCO)nc2c(N(CC(C)C)CC(C)C)nc(NCCO)nc12 [Compound 30, 2,6-diethanolamino-4,8-di-(diisobutylamino)-pyrimido[5,4-d]pyrimidine]
cytotoxicity / cell viability (in words) (PK15-hENT4 cells): no cytotoxicity
cytotoxicity / cell viability (in words) (PK15-hENT4 cells; listed as compound 30): significantly non-cytotoxic

SMILES: Nc1ncnc2c1ncn2[C@@H]1O[C@H](CO)[C@@H](O)[C@H]1O [adenosine]
Km (mouse ENT4): 130 µM
Km (human ENT4): 780 µM

activity against hENT2 (in words) (hENT2 [1]): active
SMILES: OCCN(CCO)c1nc(N2CCCCCCC2)c2nc(N(CCO)CCO)nc(N3CCCCCCC3)c2n1 [Compound 13, 2,6-bis(diethanolamino)-4,8-diheptamethyleneimino-pyrimido[5,4d]pyrimidine]
